Consider one molecule from ChEMBL document CHEMBL3259660, “Haloemodin as novel antibacterial agent inhibiting DNA gyrase and bacterial topoisomerase I” (J Med Chem, 2014).

Data set [1] in a line: Binding affinity to supercoiled pHOT-1 DNA assessed as unwinding of DNA helix by measuring shift of negative to positive supercoiled pHOT-1 at 10 to 150 uM treated 15 mins prior to Escherichia coli topoisomerase 1 addition for 30 mins by agarose gel electrophoresis.
For data set [2], the target named is T1, DNA topoisomerase 1 (Escherichia coli (strain K12)) (UniProt P06612).
T1 sequence (whole entry): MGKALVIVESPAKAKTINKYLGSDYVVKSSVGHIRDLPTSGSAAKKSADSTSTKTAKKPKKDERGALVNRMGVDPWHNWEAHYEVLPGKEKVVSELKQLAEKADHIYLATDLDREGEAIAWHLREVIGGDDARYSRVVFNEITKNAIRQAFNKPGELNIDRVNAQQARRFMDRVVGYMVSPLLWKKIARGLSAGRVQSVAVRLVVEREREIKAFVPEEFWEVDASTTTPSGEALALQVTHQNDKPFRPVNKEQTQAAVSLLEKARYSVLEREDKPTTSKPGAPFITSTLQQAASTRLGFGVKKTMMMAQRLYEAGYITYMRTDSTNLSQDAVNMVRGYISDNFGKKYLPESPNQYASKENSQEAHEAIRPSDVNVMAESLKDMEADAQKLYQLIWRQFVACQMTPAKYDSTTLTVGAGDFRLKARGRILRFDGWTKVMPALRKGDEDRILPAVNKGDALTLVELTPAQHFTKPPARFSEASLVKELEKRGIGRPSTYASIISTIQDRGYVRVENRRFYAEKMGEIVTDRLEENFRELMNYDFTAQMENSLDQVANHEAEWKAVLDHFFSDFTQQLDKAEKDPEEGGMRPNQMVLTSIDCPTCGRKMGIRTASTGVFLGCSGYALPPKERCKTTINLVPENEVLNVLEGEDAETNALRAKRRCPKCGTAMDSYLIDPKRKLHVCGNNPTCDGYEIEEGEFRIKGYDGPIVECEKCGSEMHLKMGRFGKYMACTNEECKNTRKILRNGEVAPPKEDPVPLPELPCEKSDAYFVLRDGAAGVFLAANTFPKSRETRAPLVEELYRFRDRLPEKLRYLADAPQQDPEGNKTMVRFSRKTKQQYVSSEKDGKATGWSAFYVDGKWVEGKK
Nature of the data set: Inhibition of Escherichia coli topoisomerase 1-mediated pHOT-1 DNA relaxation treated with pHOT-1 substrate for 15 mins prior to enzyme addition for 30 mins by agarose gel electrophoresis.

Data set [3] is described as follows: Binding affinity to supercoiled pHOT-1 DNA assessed as unwinding of DNA helix by measuring distribution of topoisomers at 10 to 150 uM treated 15 mins prior to human topoisomerase 1 addition for 30 mins by agarose gel electrophoresis.
Data set [4] can be described thus: Cytotoxicity against CHL cells assessed as cell viability at 0.064 mg/ml after 24 hrs by MTT assay. The class given is cell-based, Cricetulus griseus. The note with it: chinese hamster. In short, it runs like this:
(§1)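 CHL fibroblasts seeded at about 5 × 10^4 cells/mL, incubated overnight at 37 °C, 5% CO2, then exposed to compound at different concentrations for 24 h. Viability read by MTT, absorbance at 570 nm, relative to cells in medium alone (100%). Triplicate.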
For orientation: Tetrazolium assays rely on reduction of a dye to a coloured formazan, in cell work by metabolically active cells.

For data set [5], the target named is T1, DNA topoisomerase 1 (Escherichia coli (strain K12)). Put plainly: Inhibition of Escherichia coli topoisomerase 1 assessed as single stranded breaks using pHOT-1 DNA as substrate treated with substrate for 15 mins prior to enzyme addition for 30 mins by agarose gel electrophoresis.
In data set [6] the test system is Pseudomonas aeruginosa. Put plainly: Antibacterial activity against Pseudomonas aeruginosa assessed as growth inhibition by agar dilution assay. In kind it is functional. In a few lines:
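CLSI agar dilution MIC against aerobic and anaerobic strains. Test compounds were dissolved in DMSO and reference antibiotics in sterile water. MIC was taken as the lowest concentration showing no bacterial growth. Each MIC was determined at least twice on separate days, and the higher value was reported. E. coli PQ 37 was cultured in LA medium.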

Data set [7] concerns the target T2, DNA gyrase (Staphylococcus aureus) (UniProt P0A0K8+P20831). Put plainly: Inhibition of Staphylococcus aureus DNA gyrase-mediated double-stranded catenated kinetoplast DNA decatenation at 90 uM after 30 mins by agarose gel electrophoresis in presence of ATP. In kind it is protein-complex assay. In a few lines: (§2)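 kDNA decatenation: 200 ng catenated kDNA with 1 U S. aureus gyrase, E. coli gyrase or human Topo IIα in assay buffer with ATP, 37 °C for 30 min. Stopped with universal stop solution, resolved on 1% agarose, ethidium bromide stained, UV imaging.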

The test system of another data set is Enterococcus faecium. Put plainly: Antibacterial activity against vancomycin-resistant Enterococcus faecium assessed as growth inhibition by agar dilution assay. In kind it is functional. (In general: In agar dilution the substance is mixed into plates at graded concentrations.)
A short description of data set [8]: Cytotoxicity against CHL cells assessed as cell viability after 24 hrs by MTT assay. In kind it is cell-based, Cricetulus griseus. The note with it: chinese hamster. In a few lines:
as §1

Data set [9] relates to Escherichia coli. Nature of the data set: Inhibition of Escherichia coli DNA gyrase-mediated pHOT-1 supercoiling at 30 uM after 30 mins by agarose gel electrophoresis in presence of ATP. In short, it runs like this: (§3)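 Supercoiling: 100 ng relaxed pHOT-1 with 1 U S. aureus or E. coli gyrase and graded compound concentrations, ATP present, 37 °C for 30 min. Stopped with 10% SDS, 1% agarose electrophoresis, ethidium bromide staining, UV imaging; ciprofloxacin positive control.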

The subject of data set [10] is Escherichia coli. Put plainly: Inhibition of Escherichia coli DNA gyrase-mediated double-stranded catenated kinetoplast DNA decatenation at 90 uM after 30 mins by agarose gel electrophoresis in presence of ATP. In short, it runs like this: as §2
The subject of data set [11] is Pseudomonas aeruginosa. Nature of the data set: Antibacterial activity against Pseudomonas aeruginosa ATCC 27853 assessed as growth inhibition by agar dilution assay. In kind it is functional. In a few lines: (§4)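 Agar dilution MIC per CLSI (aerobic and anaerobic methods); compounds dissolved in DMSO, reference antibiotics in sterile water. MIC taken as lowest concentration with no visible growth; determined at least twice on separate days, higher value reported. Clinical isolate ranges summarized as MIC50/MIC90.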

Data set [12] deals with Escherichia coli. Put plainly: Antibacterial activity against Escherichia coli assessed as growth inhibition by agar dilution assay in presence of 0.002 mg/ml OM permeabilizer PBMN. The class given is functional.
Data set [13] deals with Staphylococcus epidermidis. Nature of the data set: Antibacterial activity against methicillin-sensitive Staphylococcus epidermidis assessed as growth inhibition by agar dilution assay. The class given is functional. In a few lines: as §4
The next data set relates to Staphylococcus aureus. Put plainly: Antibacterial activity against Staphylococcus aureus ATCC 29213 assessed as growth inhibition by agar dilution assay. The class given is functional. In a few lines: as §4
The subject of data set [14] is Brevibacillus laterosporus. Nature of the data set: Antibacterial activity against Brevibacillus laterosporus ATCC 64 assessed as growth inhibition by agar dilution assay. In kind it is functional.
The next data set has as its system Streptococcus pneumoniae. Nature of the data set: Antibacterial activity against Streptococcus pneumoniae ATCC 49619 assessed as growth inhibition by agar dilution assay. In kind it is functional. In short, it runs like this:
as §4

Data set [15] addresses T2, DNA gyrase (Staphylococcus aureus). Nature of the data set: Inhibition of Staphylococcus aureus DNA gyrase-mediated pHOT-1 supercoiling at 30 uM after 30 mins by agarose gel electrophoresis in presence of ATP. In kind it is protein-complex assay. In a few lines: as §3
A further data set deals with Enterococcus faecalis. Nature of the data set: microbe, parasite or virus in culture. In kind it is functional. The conditions noted are these: ATCC 29212.

In brackets after ≈: the same amount, converted by molar mass. Activity calls are given as the source filed them. No cut-off for these calls is given here.

T2 sequence (P0A0K8 2-644 limits assumed): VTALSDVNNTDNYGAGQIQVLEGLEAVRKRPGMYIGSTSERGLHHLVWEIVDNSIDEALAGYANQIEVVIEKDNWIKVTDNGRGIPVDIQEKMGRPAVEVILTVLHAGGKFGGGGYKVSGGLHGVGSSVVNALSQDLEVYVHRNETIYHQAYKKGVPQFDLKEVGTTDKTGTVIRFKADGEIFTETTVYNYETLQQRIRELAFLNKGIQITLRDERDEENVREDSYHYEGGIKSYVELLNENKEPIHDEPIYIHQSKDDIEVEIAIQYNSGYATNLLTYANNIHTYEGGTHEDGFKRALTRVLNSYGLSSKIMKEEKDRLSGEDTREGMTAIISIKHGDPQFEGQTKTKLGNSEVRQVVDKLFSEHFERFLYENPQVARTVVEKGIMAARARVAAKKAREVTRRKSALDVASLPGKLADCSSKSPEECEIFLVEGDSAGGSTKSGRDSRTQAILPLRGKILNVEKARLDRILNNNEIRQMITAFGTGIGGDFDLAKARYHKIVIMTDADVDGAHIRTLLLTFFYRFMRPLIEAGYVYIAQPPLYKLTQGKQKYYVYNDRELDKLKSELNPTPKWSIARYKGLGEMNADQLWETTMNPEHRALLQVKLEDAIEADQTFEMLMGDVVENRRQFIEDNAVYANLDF
T2 sequence (P20831 whole entry partner): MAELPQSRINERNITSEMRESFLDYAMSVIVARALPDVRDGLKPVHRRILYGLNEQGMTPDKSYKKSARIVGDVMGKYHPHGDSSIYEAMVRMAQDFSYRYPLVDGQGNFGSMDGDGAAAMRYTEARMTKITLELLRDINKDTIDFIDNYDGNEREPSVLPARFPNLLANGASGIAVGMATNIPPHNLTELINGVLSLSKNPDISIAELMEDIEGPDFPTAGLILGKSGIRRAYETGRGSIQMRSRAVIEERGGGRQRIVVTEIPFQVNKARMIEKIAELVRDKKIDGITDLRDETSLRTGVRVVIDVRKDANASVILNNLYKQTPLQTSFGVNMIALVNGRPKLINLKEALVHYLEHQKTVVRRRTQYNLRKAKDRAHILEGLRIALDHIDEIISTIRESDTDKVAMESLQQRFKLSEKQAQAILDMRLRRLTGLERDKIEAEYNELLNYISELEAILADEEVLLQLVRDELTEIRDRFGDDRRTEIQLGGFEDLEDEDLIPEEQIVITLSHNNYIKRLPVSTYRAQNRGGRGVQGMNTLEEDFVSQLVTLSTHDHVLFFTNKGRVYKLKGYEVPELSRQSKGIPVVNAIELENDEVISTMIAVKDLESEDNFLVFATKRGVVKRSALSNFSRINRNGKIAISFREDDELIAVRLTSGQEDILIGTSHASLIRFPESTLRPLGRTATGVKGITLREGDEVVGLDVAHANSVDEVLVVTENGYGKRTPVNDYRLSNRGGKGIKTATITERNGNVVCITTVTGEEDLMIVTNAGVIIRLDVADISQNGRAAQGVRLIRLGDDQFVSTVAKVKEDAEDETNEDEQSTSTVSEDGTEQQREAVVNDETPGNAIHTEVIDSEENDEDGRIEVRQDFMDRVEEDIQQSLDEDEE

For the molecule `Cc1cc(O)c2c(c1)C(=O)c1c(I)c(O)c(I)c(O)c1C2=O`, the result in data set [1], in [3] and in data set [5] was inactive. Moreover, in data set [2], the inhibition entry was “Dose-dependent effect”. Moreover, the Activity result in data set [4] was “Non-toxic”. In addition, the MIC is more than 256 µg/mL in the data set on Pseudomonas aeruginosa [6]; 8 µg/mL (≈ 15.3 µM) in the data set with Enterococcus faecium; more than 256 µg/mL with Pseudomonas aeruginosa [11]; 8 µg/mL with Escherichia coli [12]; 1 µg/mL (≈ 1.92 µM) in [13]; 8 µg/mL (≈ 15.3 µM) in the data set with Staphylococcus aureus. For the same molecule, the MIC in data set [14] worked out at 4 µg/mL (≈ 7.66 µM); in the data set on Streptococcus pneumoniae, 64 µg/mL (≈ 123 µM); against Enterococcus faecalis, 16 µg/mL (≈ 30.6 µM). Further, the inhibition entry (in data set [7]; with Escherichia coli [9]; in the data set with Escherichia coli [10]; in [15]) was “Active” each time. Also, the concentration for an effect of 90% (IC90) at 24 h in [8] came to 256 µg/mL (≈ 490 µM).

The term IC90 denotes the concentration needed for an effect of 90%.
